IMP-1 inh-1 = IMP-1 metallo-beta-lactamase inhibitors, primary screen, biochemical, epi-absorbance readout, Pseudomonas aeruginosa enzyme. AID 1556, 2009. 290,000 tested, 0.45% active. inhibition, % at 5.6 µM. metallo-beta-lactamase IMP-1 (Pseudomonas aeruginosa). purified IMP-1, nitrocefin hydrolysis, epi-absorbance fluorescence;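 active = inhibition above the mean plus 3 SD of all compounds in the same screening run, cut at about 4.5% in these data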;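 note: 0% = IMP-1 with DMSO and 100% = DMSO wells lacking enzyme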
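Assay system: purified IMP-1; Quantity: IMP-1 0.2 nM before substrate addition; Medium: HEPES buffer pH 7.1 with ZnSO4 and Brij 35; Incubation: 15 min enzyme–compound preincubation, then 25 min nitrocefin reaction, 25 °C; Signal: fluorescence quenching readout, ex 480/em 530 nm; Controls: DMSO with and without IMP-1; Repeats: singlicate testing.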
ARFGAP1 inh = inhibitors of rat ARFGAP1 GAP activity, primary screen, biochemical, fluorescence polarization, GDP tracer | Arfgap1-stimulated ARF1 GTP hydrolysis, GDP FP detection | ADP-ribosylation factor GTPase-activating protein 1 (Rattus norvegicus), Q62848 | inhibition, % at 16.5 µM | 360,000 tested, 0.26% active;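 active = inhibition above a per-plate limit, mean inhibition of low control wells plus 3 SD, cut at about 25% in these data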;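 note: 0% = DMSO wells with enzyme and 100% = wells lacking Arfgap1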
Target sequence (Q62848 1-136 limits assumed): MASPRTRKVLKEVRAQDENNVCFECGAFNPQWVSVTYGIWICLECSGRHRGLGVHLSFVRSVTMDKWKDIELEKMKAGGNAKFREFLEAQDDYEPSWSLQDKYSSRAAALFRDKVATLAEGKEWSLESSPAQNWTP
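Assay system: purified rat His6-Arfgap1 residues 1-136 (GAP domain); Reagent: human Δ17 ARF1 bound to GTP; Dosing: 16.5 µM single point, 1.26% DMSO; Times: GTP hydrolysis reaction 2 h at 25 °C; Signal: FP, GDP Alexa 633 tracer displaced from anti-GDP antibody, 620/688 nm; Measure: % inhibition from polarization.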
Calb FLC = C. albicans growth inhibition with fluconazole, primary screen, CaCi-2 strain, Alamar Blue fluorescence; C. albicans CaCi-2 + fluconazole, 48 h; growth inhibition, % (test concentration not listed); 300,000 tested, 0.57% active; AID 1979, 2009;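 active = growth inhibition above about 58% in most replicates, limit read from the data, passing the limit was not always enough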;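 note: all wells also contain fluconazole at 8 µg/ml as a sub-toxic cotreatment; 0% = median of DMSO wells and 100% = median of geldanamycin control wells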
VIM-2 inhibitor = VIM-2 metallo-beta-lactamase inhibitors, primary screen, biochemical, epi-absorbance readout, Pseudomonas aeruginosa enzyme | purified VIM-2, nitrocefin hydrolysis, epi-absorbance fluorescence | inhibition, % at 5.6 µM | 290,000 tested, 0.89% active | AID 1527, 2009;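 active = inhibition above the mean of all tested compounds plus 3 SD, cutoff set per screening run, cut at about 7.5% in these data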;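 note: red hydrolysis product quenches plate fluorescence so inhibitors raise well fluorescence; 0% = enzyme with DMSO and 100% = DMSO without enzyme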
PHOSPHO1 inh = PubChem AID 1565; Phosphoethanolamine/phosphocholine phosphatase (Homo sapiens), Q8TCT1; recombinant PHOSPHO1, absorbance phosphatase assay; inhibition, % at 13.3 µM; 290,000 tested, 1.1% active; in the data active = inhibition above about 60%
Target sequence (Q8TCT1 whole entry, looked up): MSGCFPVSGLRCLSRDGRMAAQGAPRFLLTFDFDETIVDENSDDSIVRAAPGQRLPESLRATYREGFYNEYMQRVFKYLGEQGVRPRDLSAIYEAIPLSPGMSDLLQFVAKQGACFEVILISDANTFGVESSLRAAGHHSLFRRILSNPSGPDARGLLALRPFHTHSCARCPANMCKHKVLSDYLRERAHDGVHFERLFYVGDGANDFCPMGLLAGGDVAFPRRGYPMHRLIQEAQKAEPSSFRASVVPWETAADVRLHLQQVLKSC
ASAP1 GAP inh = inhibitors of human ASAP1 ArfGAP activity, primary screen, biochemical, fluorescence polarization; AID 624377, 2012; inhibition, % at 16.5 µM; 360,000 tested, 0.19% active; ASAP1-stimulated ARF1 GTP hydrolysis, GDP FP detection; in the data active = inhibition above about 25%;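 note: 0% = vehicle with enzyme and substrate and 100% = no enzyme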
Target sequence (Q9ULH1 325-724 limits assumed): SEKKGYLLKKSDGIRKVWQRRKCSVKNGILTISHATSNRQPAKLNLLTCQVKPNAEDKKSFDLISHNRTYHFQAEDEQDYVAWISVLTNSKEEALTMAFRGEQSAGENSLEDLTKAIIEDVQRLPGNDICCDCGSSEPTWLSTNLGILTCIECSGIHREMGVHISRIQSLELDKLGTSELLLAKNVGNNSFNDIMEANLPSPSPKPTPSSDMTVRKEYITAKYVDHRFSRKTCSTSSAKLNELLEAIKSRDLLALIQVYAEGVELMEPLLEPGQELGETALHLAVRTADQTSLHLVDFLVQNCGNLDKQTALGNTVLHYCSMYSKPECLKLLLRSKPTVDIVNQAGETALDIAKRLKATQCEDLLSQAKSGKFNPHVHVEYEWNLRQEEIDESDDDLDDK
IMP-1 inh-2 = IMP-1 metallo-beta-lactamase inhibitors, confirmation, selectivity assay for selective VIM-2 inhibitor project, biochemical, epi-absorbance readout, triplicate | shares compounds with VIM-2 inhibitor | 1,300 tested, under 10 active | inhibition, % at 5.6 µM | purified IMP-1, nitrocefin hydrolysis, epi-absorbance fluorescence; call rule not given here;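 note: 0% = enzyme with vehicle and 100% = vehicle without enzyme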
VIM-2 FRET inh = VIM-2 inhibitors in FRET format, confirmation, artefact control for selective VIM-2 inhibitor project, biochemical, epi-absorbance artifact exclusion | shares compounds with VIM-2 inhibitor | purified VIM-2, CCF2 FRET substrate hydrolysis | inhibition, % at 5.6 µM | 1,300 tested, 23% active | AID 1857, 2009;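 active = inhibition above the mean of all tested compounds plus 3 SD, cut at about 19% in these data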;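 note: 0% = VIM-2 plus DMSO and 100% = no enzyme wells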
TEM-1 inh = TEM-1 serine beta-lactamase inhibitors, counter-screen for VIM-2 inhibitor project, biochemical, epi-absorbance, HTS; 1,300 tested, 3% active; shares compounds with VIM-2 inhibitor; inhibition, % at 5.6 µM; Purified TEM-1, nitrocefin hydrolysis, epi-absorbance fluorescence; AID 1866, 2009;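 active = inhibition above that campaign's mean inhibition plus 3 SD, cut at about 0.46% in these data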;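 note: 0% = TEM-1 with DMSO and 100% = TEM-1 with 100 µM potassium clavulanate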
VIM-2 inh conf = VIM-2 metallo-beta-lactamase inhibitors, confirmation, biochemical, epi-absorbance, hits shared with IMP-1 screen; shares compounds with VIM-2 inhibitor; purified VIM-2, nitrocefin hydrolysis; 1,300 tested, 96% active; AID 2187, 2009; inhibition, % at 5.6 µM;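 active = inhibition of the VIM-2 beta-lactamase enzyme above about 11% from the earlier first-round screen, limit read from the data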;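 note: 0% = VIM-2 with DMSO and 100% = buffer wells without enzyme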
An asterisk follows results filed as active; · = no result shown. Most compounds without a hit are left out; they make up all but 2.6% or so of the library.

SMILES	IMP-1 inh-1	ARFGAP1 inh	Calb FLC	VIM-2 inhibitor	PHOSPHO1 inh	ASAP1 GAP inh	IMP-1 inh-2	VIM-2 FRET inh	TEM-1 inh	VIM-2 inh conf
Cc1cc(C)cc(OCC(=O)OC/C(O)=C(\C#N)c2nc3ccccc3[nH]2)c1	1.2	8.5	2.6	13.9*	1.8	4.4	-2.8	-8.4	-4.1	5.3
CCCOc1ccc2[nH]c(C(=O)N/N=C/c3cc(OC)c(OC)c(OC)c3)cc2c1	-1.8	8.4	5.8	-0.8	39.0	21.4	·	·	·	·
ClC(Cl)(Cl)c1nc2ccccc2n2nncc12	-1.9	4.0	2.6	24.4*	26.1	2.9	-2.5	-0.1	-5.9	37.7*
CC(C)CCn1c(=O)c2sccc2n2c(CCCC(=O)N3CCC(N4CCCCC4)CC3)nnc12	-2.8	11.3	-25.8	12.9*	20.7	9.3	-2.5	2.3	-1.8	16.9*
CCOc1ccc(N2C(=O)S/C(=C\c3ccc(O)c(OCC)c3)C2=O)cc1	-3.8	-1.8	0.0	-2.3	11.9	8.9	·	·	·	·
O=C(Cn1ccc(=O)[nH]c1=O)c1ccc([N+](=O)[O-])o1	·	-0.9	·	·	·	7.6	·	·	·	·
CC(C)(C)c1ccc(-c2n[nH]c(=S)n2CC2CCCO2)cc1 (configuration not stated)	-2.8	-7.0	13.0	-0.1	-15.7	0.3	·	·	·	·
CCN(CC)CCSc1nnc2c3ccccc3n(Cc3ccccc3)c2n1	-3.1	0.8	-10.2	31.1*	-24.7	6.5	-2.5	3.7	-9.8	48.6*
Cc1nn2c(-c3ccco3)nnc2c2ccccc12	0.4	-8.8	20.5	13.1*	-2.3	-4.2	-2.4	-2.3	-4.4	26.5*
Cc1c(C)c2c(OCC(=O)N[C@@H](Cc3ccccc3)C(=O)O)cc3c(c2oc1=O)CCC(C)(C)O3	0.0	5.9	-6.0	40.4*	18.2	12.8	-3.0	68.1*	-6.3	45.8*
CC(C(=O)O)c1cccc(C(=O)c2ccccc2)c1 (configuration not stated)	-4.9	-7.5	·	17.6*	20.0	-0.7	-2.4	52.3*	-5.7	33.8*
CC(/C=C\c1ccccc1)=C/C(=O)O	-2.3	10.1	-11.7	-1.8	27.4	9.6	·	·	·	·
Cc1nnc2c3ccccc3c(-c3ccccc3)nn12	-0.2	-4.2	-10.2	23.7*	·	-2.3	-1.4	1.5	1.9*	43.2*
O=C(NNC(=O)c1cccc(Cl)c1)NNC(=O)c1cccc(Cl)c1	·	1.0	·	·	·	-3.6	·	·	·	·
CCCCc1cc(=O)oc2c3c(cc(OCC(=O)NCCCO)c12)OC(C)(C)CC3	-1.0	-2.6	-3.0	-1.8	15.0	8.4	·	·	·	·
CN1C(=O)/C(=C2\SC(N3CCCCCC3)=NC2=O)c2ccccc21	-2.5	8.3	3.9	12.8*	19.7	2.8	-3.6	-7.0	-8.9	26.5*
CCN(CC)CCSc1nnc2c3cc(F)ccc3n(Cc3ccccc3)c2n1	-1.3	-5.6	-1.5	22.8*	22.7	-6.9	-3.0	2.9	-6.5	37.0*
NC(c1ccccc1)c1csc(Nc2ccc(C(=O)c3ccccc3)cc2)n1 (configuration not stated)	·	5.7	·	·	·	1.4	·	·	·	·
S=c1[nH]nc(-c2ccccc2)n1/N=C/C=C/c1ccco1	-4.0	4.0	18.5	0.9	-14.5	13.7	·	·	·	·
CC(NS(=O)(=O)c1ccc2c(c1)C(=O)c1cc(S(=O)(=O)NC(C)C(=O)O)ccc1-2)C(=O)O (configuration not stated)	-1.6	12.8	-2.1	18.5*	17.9	1.5	-3.0	20.6*	-5.6	19.3*
CC(C)(C)c1ccc(-c2n[nH]c(=S)n2CCCN2CCOCC2)cc1	-2.1	-7.0	-37.3	13.3*	-68.4	19.9	-4.2	33.3*	-8.2	21.7*
Cn1ccnc1SCC(=O)Nc1ccc2nc(SCC(=O)NC3CC3)sc2c1	-1.6	·	-2.9	12.7*	23.8	·	-3.2	36.1*	-5.5	25.1*
CCc1nc2c(OCC(=O)C(C)(C)C)cccn2c1N(C=O)Cc1ccc(OC)cc1	·	-2.2	·	·	·	-10.7	·	·	·	·
CC(OC(=O)c1ccc(Cl)c([N+](=O)[O-])c1)C(=O)N1CCN(Cc2ccccc2)CC1 (configuration not stated)	·	-8.8	·	·	·	0.1	·	·	·	·
O=C(CC[C@H]1O[C@@H](n2ccc(=O)[nH]c2=O)[C@H](O)[C@@H]1O)NCCc1c[nH]c2ccccc12	·	12.9	·	·	·	-3.3	·	·	·	·
SMILES	IMP-1 inh-1	ARFGAP1 inh	Calb FLC	VIM-2 inhibitor	PHOSPHO1 inh	ASAP1 GAP inh	IMP-1 inh-2	VIM-2 FRET inh	TEM-1 inh	VIM-2 inh conf
CCC1(C(N)=O)CC2C=CC1C2 (configuration not stated)	·	5.7	·	·	·	7.5	·	·	·	·
Cn1c(NCCc2ccncc2)nc2cc(-c3cccc(C(F)(F)F)c3)sc2c1=O	·	4.7	·	·	·	6.6	·	·	·	·
Cc1ccc(-c2nn(C)c(=O)c3ccccc23)cc1S(=O)(=O)NCCN(C)C	-2.6	10.1	-9.6	36.6*	28.8	0.2	-3.5	-0.7	-5.6	50.5*
O=C(CSc1nnc(-c2ccccn2)n1Cc1ccco1)c1ccccc1	-1.2	8.2	27.8	-3.1	59.3	-11.9	·	·	·	·
O=C(NCCN1CCOCC1)c1cc2ccccc2o1	-5.5	3.4	-4.6	-2.2	16.0	3.8	·	·	·	·
Cc1nn2c(NCCCn3ccnc3)cc(C(C)C)nc2c1-c1ccccc1	-1.1	-1.5	-14.1	20.2*	28.8	-1.1	-3.4	-25.8	-6.0	29.4*
Cc1c(OCC(=O)NCc2ccncc2)ccc2c3c(c(=O)oc12)CCCC3	-0.1	6.3	1.4	48.9*	42.2	0.6	-0.2	-5.7	-6.8	63.1*
CCN1CCN(Cc2cc(=O)oc3cc4c(cc23)CCC4)CC1	-3.6	3.5	-3.2	12.8*	-9.4	-0.2	-2.6	-4.6	-3.4	31.4*
Cc1cccc(C(=O)Nc2nnc(SCC(=O)NCc3ccco3)s2)c1	-0.6	-1.3	1.1	17.9*	25.0	10.8	-3.1	36.6*	-6.5	24.4*
O=[N+]([O-])c1ccccc1/C=N/n1c(-c2ccccc2)n[nH]c1=S	-5.1	5.5	14.5	0.2	-12.5	-4.7	·	·	·	·
